The text below walks through data of ChEMBL document CHEMBL1131104, “Bicyclic acylguanidine Na+/H+ antiporter inhibitors” (J Med Chem, 1998).

Assay [1] is filed under the species Homo sapiens. Put plainly: Concentration to achieve half-maximal inhibition of acid-induced swelling in human platelets using platelet swelling assay. The assay is classed as functional. Summed up:
(§1)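 Human platelet-rich plasma from citrated venous blood (centrifuged 1000 rpm, 20 min, RT; pH adjusted to 7.4; used within 4–5 h). Final 2 × 10^8 platelets/mL in pH 6.6 buffer: 120 mM Na propionate, 20 mM K propionate, 20 mM HEPES, 10 mM glucose, 5 mM KCl, 1 mM MgCl2, 1 mM CaCl2, 0.86% DMSO. Swelling followed as absorbance drop at 680 nm over 4 min.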

For assay [2], the target named is Sodium/hydrogen exchanger (Oryctolagus cuniculus, UniProt P23791+P50482+P26432). Description: Sodium/hydrogen exchanger antiport activity was measured using [22]Na+ uptake inhibition assay in acidified rabbit erythrocytes. It counts as cell-based. In outline:
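Acidified rabbit erythrocytes; 22Na+ uptake measured in incubation buffer containing 10 mM Na+. Na+/H+-dependent uptake taken as the EIPA-sensitive portion of 22Na+ uptake.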

The species named for assay [3] is Homo sapiens. Put plainly: Concentration to achieve half-maximal inhibition of acid-induced swelling in human platelets using platelet swelling assay(PSA). The assay is classed as functional. Summed up:
as §1

Turning to `Cc1cc2c(cc1C(=O)N=C(N)N)S(=O)(=O)CCC2=O`, the IC50 in assay [1] was 3670 nM; in assay [2], 96 nM.
With `Cc1cc2c(cc1C(=O)N=C(N)N)S(=O)(=O)CCC21OCCO1`, the figures for the IC50 in assay [1] and in assay [2] were 1180 nM and 130 nM, respectively.
The corresponding values for `Cc1cc2c(cc1C(=O)N=C(N)N)S(=O)(=O)CC2(C)O` (stereo not drawn) are 115 nM and 30 nM.
On to `CC1(C)CC(C)(C)S(=O)(=O)c2cc(C(=O)N=C(N)N)ccc21`, for which the IC50 in assay [1] was 2080 nM; in assay [2], 360 nM.
In the case of `Cc1cc2c(cc1C(=O)N=C(N)N)S(=O)(=O)C(C)(C)C2=O`, the values for the IC50 in assay [1] and in assay [2] were 354 nM and 93 nM, respectively.
The corresponding values for `CO/N=C1\CS(=O)(=O)c2cc(C(=O)N=C(N)N)c(C)cc21` are 521 nM and 45 nM.
In the case of `C=C1CCS(=O)(=O)c2cc(C(=O)N=C(N)N)c(C)cc21`, the IC50 in assay [2] stood at 29 nM; in assay [3], 1370 nM.
Consider `Cc1cc2c(cc1C(=O)N=C(N)N)S(=O)(=O)C(C)(C)CO2`, for which the figures for the concentration for half-maximal inhibition (IC50) in assay [1] and in assay [2] were 843 nM and 36 nM, respectively.
With `CCC1CS(=O)(=O)c2cc(C(=O)N=C(N)N)c(C)cc21` (stereo not drawn), the figures for the IC50 in assay [1] and in assay [2] were 78 nM and 24 nM, respectively.
For `Cc1cc2c(cc1C(=O)N=C(N)N)S(=O)(=O)C/C2=N\O`, the 50% inhibitory concentration (IC50) was found to be 197 nM in assay [1] and 16 nM in assay [2].
With `Cc1cc2c(cc1C(=O)N=C(N)N)S(=O)(=O)CC2C(C)C` (stereo not drawn), the half-maximal inhibitory concentration (IC50) was found to be 77 nM in assay [1] and 21 nM in assay [2].
With `Cc1cc2c(cc1C(=O)N=C(N)N)S(=O)(=O)CC21OCCO1`, the IC50 is 485 nM in assay [1] and 60 nM in assay [2].
Consider `N=C(N)NC(=O)c1ccc2c(c1)S(=O)(=O)CC2`, for which the IC50 in assay [1] was greater than 100000 nM; in assay [2], 790 nM.
On to `Cc1cc2c(cc1C(=O)N=C(N)N)S(=O)(=O)CC2`, for which the IC50 in assay [1] came to 587 nM; in assay [2], 60 nM.
Regarding `COC1CS(=O)(=O)c2cc(C(=O)N=C(N)N)ccc21` (stereo not drawn), the IC50 is greater than 100000 nM in assay [1] and 700 nM in assay [2].
Take `Cc1cc2c(cc1C(=O)N=C(N)N)S(=O)(=O)CC2(O)Cc1ccccc1` (stereo not drawn): the IC50 in assay [1] came to 157 nM; in assay [2], 43 nM.
In the case of `Cc1cc2c(cc1C(=O)N=C(N)N)S(=O)(=O)CC2N` (stereo not drawn), the IC50 in assay [1] came to 692 nM; in assay [2] it was 116 nM.
The corresponding values for `Cc1cc2c(cc1C(=O)N=C(N)N)S(=O)(=O)CCC2C` (stereo not drawn) are 655 nM and 45 nM.
As for `COC1c2cc(C)c(C(=O)N=C(N)N)cc2S(=O)(=O)C1(C)C` (stereo not drawn), the IC50 in assay [1] stood at 138 nM; in assay [2] it was 27 nM.
As for `Cc1cc2c(cc1C(=O)N=C(N)N)S(=O)(=O)C(C)(C)C2C` (stereo not drawn), the IC50 was 306 nM in assay [1] and 14 nM in assay [2].
With `Cc1cc2c(cc1C(=O)N=C(N)N)S(=O)(=O)CC2C` (stereo not drawn), the IC50 in assay [1] stood at 182 nM; in assay [2], 44 nM.
As to `CC1=C(N)c2cc(C)c(C(=O)N=C(N)N)cc2S1(=O)=O`, the IC50 amounted to 2320 nM in assay [1] and 56 nM in assay [2].
Turning to `COC1(C)CS(=O)(=O)c2cc(C(=O)N=C(N)N)c(C)cc21` (stereo not drawn), the values for the IC50 in assay [1] and in assay [2] were 321 nM and 40 nM, respectively.
Turning to `Cc1cc2c(cc1C(=O)N=C(N)N)S(=O)(=O)C(C)(C)C2O` (stereo not drawn), the IC50 came out at 258 nM in assay [1] and 28 nM in assay [2].
Regarding `Cc1cc2c(cc1C(=O)N=C(N)N)S(=O)(=O)C(C)(C)C2(C)O` (stereo not drawn), the IC50 is 102 nM in assay [1] and 17 nM in assay [2].
The corresponding values for `C=C1c2cc(C)c(C(=O)N=C(N)N)cc2S(=O)(=O)C1(C)C` are 114 nM and 13 nM.
Turning to `CCC1(O)CS(=O)(=O)c2cc(C(=O)N=C(N)N)c(C)cc21` (stereo not drawn), the IC50 came to 77 nM in assay [1] and 34 nM in assay [2].
As for `N=C(N)NC(=O)c1ccc2c(c1)S(=O)(=O)CC2O` (stereo not drawn), the half-inhibitory concentration (IC50) in assay [1] was greater than 100000 nM; in assay [2] it was 1500 nM.
The corresponding values for `CC(C)=C1CS(=O)(=O)c2cc(C(=O)N=C(N)N)c(C)cc21` are 5030 nM and 54 nM.
The corresponding values for `Cc1cc2c(cc1C(=O)N=C(N)N)S(=O)(=O)CC2O` (stereo not drawn) are 1050 nM and 70 nM.
As for `Cc1cc2c(cc1C(=O)N=C(N)N)S(=O)(=O)CCC2`, the IC50 in assay [1] was determined as 14300 nM; in assay [2], 95 nM.
In the case of `Cc1cc2c(cc1C(=O)N=C(N)N)S(=O)(=O)CCCO2`, the IC50 came out at 537 nM in assay [1] and 28 nM in assay [2].
On to `CC1(C)CCS(=O)(=O)c2cc(C(=O)N=C(N)N)ccc21`, for which the IC50 in assay [2] stood at 2200 nM.
As for `Cc1cc2c(cc1C(=O)N=C(N)N)S(=O)(=O)C(C)(C)CC2C` (stereo not drawn), the IC50 in assay [1] was 1100 nM; in assay [2], 38 nM.
Turning to `Cc1cc2c(cc1C(=O)N=C(N)N)S(=O)(=O)CCCC2`, the IC50 in assay [1] worked out at 274 nM; in assay [2], 19 nM.
Turning to `COC1CS(=O)(=O)c2cc(C(=O)N=C(N)N)c(C)cc21` (stereo not drawn), the results for the 50% inhibitory concentration (IC50) in assay [1] and in assay [2] were 208 nM and 96 nM, respectively.
In assay [1], `CC(C)c1ccc(C(=O)N=C(N)N)cc1S(C)(=O)=O` [CARIPORIDE] displayed an IC50 of 117 nM.
In assay [1], `Cc1cc(-n2cccc2)c(S(C)(=O)=O)cc1C(=O)N=C(N)N` [ENIPORIDE] yielded an IC50 of 32 nM.
